# Tests used:
# Format in all cases: functional
# [1] = system: Streptococcus sp.; test: Antibacterial activity against Streptococcus sp. clinical isolate by broth microdilution method
# Method in brief: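 MIC by CLSI broth microdilution in frozen microtiter trays holding serial dilutions of each agent, prepared from standard laboratory powders. Comparator susceptibility interpreted with CLSI breakpoints.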
# [2] = system: Staphylococcus hominis; test: Antibacterial activity against methicillin-susceptible coagulase-negative Staphylococcus hominis clinical isolate by broth microdilution method
# Method in brief: (§1)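 MICs by CLSI broth microdilution in frozen trays pre-loaded with serial dilutions of each agent. Quality-control strains run in parallel: E. faecalis ATCC 29212 and ATCC 51299, S. aureus ATCC 29213, S. pneumoniae ATCC 49619. Comparator susceptibility categories follow CLSI breakpoints. Methicillin resistance in staphylococci assigned from the oxacillin MIC.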
# [3] = system: Streptococcus equinus; test: Antibacterial activity against Streptococcus bovis clinical isolate by broth microdilution method
# Method in brief: (§2)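 MIC by CLSI broth microdilution in frozen microtiter trays holding serial dilutions of each agent, prepared from standard laboratory powders. E. faecalis ATCC 29212 and ATCC 51299, S. aureus ATCC 29213 and S. pneumoniae ATCC 49619 run in parallel as quality-control strains. Comparator susceptibility interpreted with CLSI breakpoints.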
# [4] = system: Staphylococcus xylosus; test: Antibacterial activity against methicillin-susceptible coagulase-negative Staphylococcus xylosus clinical isolate by broth microdilution method; method in brief: as §1
# [5] = system: Enterococcus faecalis; test: Antibacterial activity against vancomycin-susceptible Enterococcus faecalis clinical isolate by broth microdilution method; method in brief: as §1
# [6] = system: Streptococcus mitis; test: Antibacterial activity against Streptococcus mitis clinical isolate by broth microdilution method; method in brief: as §2
# [7] = system: Streptococcus pneumoniae; test: Antibacterial activity against penicillin susceptible Streptococcus pneumoniae clinical isolate by broth microdilution method; method in brief: as §1
# [8] = system: Enterococcus faecium; test: Antibacterial activity against vancomycin-resistant and teichoplanin-susceptible Enterococcus faecium clinical isolate by broth microdilution method; method in brief: as §1
# [9] = system: Streptococcus sanguinis; test: Antibacterial activity against Streptococcus sanguinis clinical isolate by broth microdilution method; method in brief: as §2
# [10] = system: Streptococcus intermedius; test: Antibacterial activity against Streptococcus intermedius clinical isolate by broth microdilution method; method in brief: as §2
# [11] = system: Streptococcus constellatus; test: Antibacterial activity against Streptococcus constellatus clinical isolate by broth microdilution method; method in brief: as §2
# [12] = system: Staphylococcus capitis; test: Antibacterial activity against methicillin-resistant coagulase-negative Staphylococcus capitis clinical isolate by broth microdilution method; method in brief: as §1
# [13] = system: Staphylococcus simulans; test: Antibacterial activity against methicillin-susceptible coagulase-negative Staphylococcus simulans clinical isolate by broth microdilution method; method in brief: as §1
# [14] = system: Streptococcus pneumoniae; test: Antibacterial activity against penicillin resistant Streptococcus pneumoniae clinical isolate by broth microdilution method; method in brief: as §1
# [15] = system: Staphylococcus; test: Antibacterial activity against methicillin-resistant coagulase-negative unspeciated Staphylococcus clinical isolate by broth microdilution method; method in brief: as §1
# [16] = system: Staphylococcus haemolyticus; test: Antibacterial activity against methicillin-resistant coagulase-negative Staphylococcus haemolyticus clinical isolate by broth microdilution method; method in brief: as §1
# [17] = system: Staphylococcus cohnii; test: Antibacterial activity against methicillin-susceptible coagulase-negative Staphylococcus cohnii clinical isolate by broth microdilution method; method in brief: as §1
# [18] = system: Mammaliicoccus sciuri; test: Antibacterial activity against methicillin-susceptible coagulase-negative Staphylococcus sciuri clinical isolate by broth microdilution method; method in brief: as §1
# [19] = system: Staphylococcus cohnii; test: Antibacterial activity against methicillin-resistant coagulase-negative Staphylococcus cohnii clinical isolate by broth microdilution method; method in brief: as §1
# [20] = system: Staphylococcus haemolyticus; test: Antibacterial activity against methicillin-susceptible coagulase-negative Staphylococcus haemolyticus clinical isolate by broth microdilution method; method in brief: as §1
# [21] = system: Staphylococcus simulans; test: Antibacterial activity against methicillin-resistant coagulase-negative Staphylococcus simulans clinical isolate by broth microdilution method; method in brief: as §1
# [22] = system: Streptococcus oralis; test: Antibacterial activity against Streptococcus oralis clinical isolate by broth microdilution method; method in brief: as §2
# [23] = system: Staphylococcus aureus; test: Antibacterial activity against methicillin-susceptible Staphylococcus aureus clinical isolate by broth microdilution method; method in brief: as §1
# [24] = system: Staphylococcus epidermidis; test: Antibacterial activity against methicillin-resistant coagulase-negative Staphylococcus epidermidis clinical isolate by broth microdilution method; method in brief: as §1
# [25] = system: Enterococcus faecium; test: Antibacterial activity against vancomycin-susceptible Enterococcus faecium clinical isolate by broth microdilution method; method in brief: as §2
# [26] = system: Staphylococcus; test: Antibacterial activity against methicillin-susceptible coagulase-negative unspeciated Staphylococcus clinical isolate by broth microdilution method; method in brief: as §1
# [27] = system: Mammaliicoccus sciuri; test: Antibacterial activity against methicillin-resistant coagulase-negative Staphylococcus sciuri clinical isolate by broth microdilution method; method in brief: as §1
# [28] = system: Staphylococcus warneri; test: Antibacterial activity against methicillin-resistant coagulase-negative Staphylococcus warneri clinical isolate by broth microdilution method; method in brief: as §1
# [29] = system: Staphylococcus saprophyticus; test: Antibacterial activity against methicillin-resistant coagulase-negative Staphylococcus saprophyticus clinical isolate by broth microdilution method; method in brief: as §1
# [30] = system: Staphylococcus hominis; test: Antibacterial activity against methicillin-resistant coagulase-negative Staphylococcus hominis clinical isolate by broth microdilution method; method in brief: as §1
# [31] = system: Staphylococcus aureus; test: Antibacterial activity against methicillin-resistant Staphylococcus aureus clinical isolate by broth microdilution method; method in brief: as §1
# [32] = system: Enterococcus faecium; test: Antibacterial activity against vancomycin- and teichoplanin-nonsusceptible Enterococcus faecium clinical isolate by broth microdilution method; method in brief: as §1
# [33] = system: Staphylococcus xylosus; test: Antibacterial activity against methicillin-resistant coagulase-negative Staphylococcus xylosus clinical isolate by broth microdilution method; method in brief: as §1
# [34] = system: Staphylococcus saprophyticus; test: Antibacterial activity against methicillin-susceptible coagulase-negative Staphylococcus saprophyticus clinical isolate by broth microdilution method; method in brief: as §1
# [35] = system: Staphylococcus epidermidis; test: Antibacterial activity against methicillin-susceptible coagulase-negative Staphylococcus epidermidis clinical isolate by broth microdilution method; method in brief: as §1
# [36] = system: Streptococcus agalactiae; test: Antibacterial activity against Streptococcus agalactiae clinical isolate by broth microdilution method; method in brief: as §2
# [37] = system: Staphylococcus capitis; test: Antibacterial activity against methicillin-susceptible coagulase-negative Staphylococcus capitis clinical isolate by broth microdilution method; method in brief: as §1
# [38] = system: Streptococcus pneumoniae; test: Antibacterial activity against penicillin intermediate Streptococcus pneumoniae clinical isolate by broth microdilution method; method in brief: as §1
# [39] = system: Staphylococcus warneri; test: Antibacterial activity against methicillin-susceptible coagulase-negative Staphylococcus warneri clinical isolate by broth microdilution method; method in brief: as §1
# [40] = system: Enterococcus faecalis; test: Antibacterial activity against vancomycin- and teichoplanin-nonsusceptible Enterococcus faecalis clinical isolate by broth microdilution method; method in brief: as §1
smiles,measurement,setting,value
CC(=O)NC[C@H]1CN(c2ccc(N3CCOCC3)c(F)c2)C(=O)O1 [LINEZOLID],MIC,[1],≤ 0.12 µg/mL
same,MIC50,[2],1 µg/mL
same,MIC90,[2],1 µg/mL
same,MIC50,[3],1 µg/mL
same,MIC90,[3],1 µg/mL
same,MIC50,[4],1 µg/mL
same,MIC90,[4],1 µg/mL
same,MIC50,[5],1 µg/mL
same,MIC90,[5],2 µg/mL
same,MIC50,[6],1 µg/mL
same,MIC90,[6],1 µg/mL
same,MIC50,[7],1 µg/mL
same,MIC90,[7],1 µg/mL
same,MIC50,[8],2 µg/mL
same,MIC90,[8],2 µg/mL
same,MIC50,[9],1 µg/mL
same,MIC90,[9],1 µg/mL
same,MIC50,[10],1 µg/mL
same,MIC90,[10],1 µg/mL
same,MIC50,[11],1 µg/mL
same,MIC90,[11],1 µg/mL
same,MIC50,[12],1 µg/mL
same,MIC90,[12],1 µg/mL
same,MIC50,[13],1 µg/mL
same,MIC90,[13],1 µg/mL
same,MIC50,[14],1 µg/mL
same,MIC90,[14],1 µg/mL
same,MIC50,[15],1 µg/mL
same,MIC90,[15],1 µg/mL
same,MIC50,[16],1 µg/mL
same,MIC90,[16],1 µg/mL
same,MIC50,[17],1 µg/mL
same,MIC90,[17],1 µg/mL
same,MIC50,[18],1 µg/mL
same,MIC90,[18],1 µg/mL
same,MIC50,[19],1 µg/mL
same,MIC90,[19],1 µg/mL
same,MIC50,[20],1 µg/mL
same,MIC90,[20],1 µg/mL
same,MIC50,[21],1 µg/mL
same,MIC90,[21],1 µg/mL
same,MIC50,[22],1 µg/mL
same,MIC90,[22],1 µg/mL
same,MIC50,[23],2 µg/mL
same,MIC90,[23],2 µg/mL
same,MIC50,[24],1 µg/mL
same,MIC90,[24],1 µg/mL
same,MIC50,[25],2 µg/mL
same,MIC90,[25],2 µg/mL
same,MIC50,[26],1 µg/mL
same,MIC90,[26],1 µg/mL
same,MIC50,[27],1 µg/mL
same,MIC90,[27],1 µg/mL
same,MIC50,[28],1 µg/mL
same,MIC90,[28],1 µg/mL
same,MIC50,[29],1 µg/mL
same,MIC90,[29],1 µg/mL
same,MIC50,[30],1 µg/mL
same,MIC90,[30],1 µg/mL
same,MIC50,[31],2 µg/mL
same,MIC90,[31],2 µg/mL
same,MIC50,[32],2 µg/mL
same,MIC90,[32],2 µg/mL
same,MIC50,[33],1 µg/mL
same,MIC90,[33],1 µg/mL
same,MIC50,[34],1 µg/mL
same,MIC90,[34],1 µg/mL
same,MIC50,[35],1 µg/mL
same,MIC90,[35],1 µg/mL
same,MIC50,[36],1 µg/mL
same,MIC90,[36],1 µg/mL
same,MIC50,[37],1 µg/mL
same,MIC90,[37],1 µg/mL
same,MIC50,[38],1 µg/mL
same,MIC90,[38],1 µg/mL
same,MIC50,[39],1 µg/mL
same,MIC90,[39],1 µg/mL
same,MIC50,[40],1 µg/mL
same,MIC90,[40],2 µg/mL

# From ChEMBL document CHEMBL1255376, “Comparative surveillance study of telavancin activity against recently collected gram-positive clinical isolates from across the United States” (2008)
